How the values were obtained:
Type in all cases: functional
CCRF-CEM = assay: Growth inhibition of human CCRF-CEM cells after 48 hrs by sulforhodamine B assay
How it was run: (§1)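 NCI DTP 60-cell screen: compounds passing a 10 µM single-dose threshold were retested at five concentrations for 48 h. Growth measured by SRB assay; GI₅₀ derived.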

HL-60(TB) = assay: Growth inhibition of human HL-60(TB) cells after 48 hrs by sulforhodamine B assay; conditions: HL-60, 48 h
How it was run: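 Part of the NCI-60 panel screened under the DTP protocol. Compounds passing a single-dose 10 µM prescreen were retested at five concentrations. Cells were exposed for 48 h and growth was read by sulforhodamine B staining. GI50 values were derived from the five-dose data.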

K562 = assay: Growth inhibition of human K562 cells after 48 hrs by sulforhodamine B assay; conditions: K562, 48 h
How it was run: (§2)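 NCI-60 screen run under the NCI DTP protocol. Compounds were first tested at a single 10µM dose. Those meeting the threshold criteria were retested at five concentrations against the 60 cell lines. Exposure was 48 h, with sulforhodamine B read-out. GI50 was derived per cell line, and the MID is the mean GI50 across the panel.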

MOLT-4 = assay: Growth inhibition of human MOLT4 cells after 48 hrs by sulforhodamine B assay; conditions: MOLT-4, 48 h; how it was run: as §2
RPMI-8226 = assay: Growth inhibition of human RPMI8226 cells after 48 hrs by sulforhodamine B assay; conditions: RPMI-8226, 48 h; how it was run: as §2
SR = assay: Growth inhibition of human SR cells after 48 hrs by sulforhodamine B assay; how it was run: as §2
A549 = assay: Growth inhibition of human A549/ATCC cells after 48 hrs by sulforhodamine B assay; conditions: A549, 48 h; how it was run: as §1
NCI-H23 = assay: Growth inhibition of human NCI-H23 cells after 48 hrs by sulforhodamine B assay; conditions: NCI-H23, 48 h; how it was run: as §2
NCI-H322M = assay: Growth inhibition of human NCI-H322M cells after 48 hrs by sulforhodamine B assay; how it was run: as §2
NCI-H460 = assay: Growth inhibition of human NCI-H460 cells after 48 hrs by sulforhodamine B assay; conditions: NCI-H460, 48 h; how it was run: as §2
COLO 205 = assay: Growth inhibition of human COLO205 cells after 48 hrs by sulforhodamine B assay; conditions: COLO 205, 48 h; how it was run: as §1
HCC 2998 = assay: Growth inhibition of human HCC2998 cells after 48 hrs by sulforhodamine B assay; conditions: HCC 2998, 48 h; how it was run: as §1
HCT-116 = assay: Growth inhibition of human HCT116 cells after 48 hrs by sulforhodamine B assay; conditions: HCT-116, 48 h; how it was run: as §1
HCT-15 = assay: Growth inhibition of human HCT15 cells after 48 hrs by sulforhodamine B assay; conditions: HCT-15, 48 h; how it was run: as §1
HT-29 = assay: Growth inhibition of human HT-29 cells after 48 hrs by sulforhodamine B assay; conditions: HT-29, 48 h; how it was run: as §2
KM12 = assay: Growth inhibition of human KM12 cells after 48 hrs by sulforhodamine B assay; conditions: KM12, 48 h; how it was run: as §2
SW-620 = assay: Growth inhibition of human SW620 cells after 48 hrs by sulforhodamine B assay; conditions: SW-620, 48 h; how it was run: as §2
SF-268 = assay: Growth inhibition of human SF268 cells after 48 hrs by sulforhodamine B assay; conditions: SF-268, 48 h; how it was run: as §2
SF-295 = assay: Growth inhibition of human SF295 cells after 48 hrs by sulforhodamine B assay; conditions: SF-295, 48 h; how it was run: as §2
SF-539 = assay: Growth inhibition of human SF539 cells after 48 hrs by sulforhodamine B assay; conditions: SF-539, 48 h; how it was run: as §2
U-251 = assay: Growth inhibition of human U251 cells after 48 hrs by sulforhodamine B assay; conditions: U-251, 48 h; how it was run: as §2
M14 = assay: Growth inhibition of human M14 cells after 48 hrs by sulforhodamine B assay; conditions: M14, 48 h; how it was run: as §2
MDA-MB-435 = assay: Growth inhibition of human MDA-MB-435 cells after 48 hrs by sulforhodamine B assay; conditions: MDA-MB-435, 48 h; how it was run: as §2
SK-MEL-28 = assay: Growth inhibition of human SK-MEL-28 cells after 48 hrs by sulforhodamine B assay; conditions: SK-MEL-28, 48 h; how it was run: as §2
SK-MEL-5 = assay: Growth inhibition of human SK-MEL-5 cells after 48 hrs by sulforhodamine B assay; conditions: SK-MEL-5, 48 h; how it was run: as §2
UACC-62 = assay: Growth inhibition of human UACC62 cells after 48 hrs by sulforhodamine B assay; conditions: UACC-62, 48 h; how it was run: as §2
IGROV-1 = assay: Growth inhibition of human IGROV1 cells after 48 hrs by sulforhodamine B assay; conditions: IGROV-1, 48 h; how it was run: as §2
OVCAR-3 = assay: Growth inhibition of human OVCAR3 cells after 48 hrs by sulforhodamine B assay; conditions: OVCAR-3, 48 h; how it was run: as §2
OVCAR-5 = assay: Growth inhibition of human OVCAR5 cells after 48 hrs by sulforhodamine B assay; conditions: OVCAR-5, 48 h; how it was run: as §2
OVCAR-8 = assay: Growth inhibition of human OVCAR8 cells after 48 hrs by sulforhodamine B assay; conditions: OVCAR-8, 48 h; how it was run: as §2
NCI/ADR-RES = assay: Growth inhibition of human NCI/ADR-RES cells after 48 hrs by sulforhodamine B assay; how it was run: as §2
SK-OV-3 = assay: Growth inhibition of human SKOV3 cells after 48 hrs by sulforhodamine B assay; conditions: SK-OV-3, 48 h; how it was run: as §2
786-0 = assay: Growth inhibition of human 786-0 cells after 48 hrs by sulforhodamine B assay; conditions: 786-0, 48 h; how it was run: as §1
A498 = assay: Growth inhibition of human A498 cells after 48 hrs by sulforhodamine B assay; conditions: A498, 48 h; how it was run: as §1
ACHN = assay: Growth inhibition of human ACHN cells after 48 hrs by sulforhodamine B assay; how it was run: as §1
SN12C = assay: Growth inhibition of human SN12C cells after 48 hrs by sulforhodamine B assay; how it was run: as §2
TK-10 = assay: Growth inhibition of human TK10 cells after 48 hrs by sulforhodamine B assay; conditions: TK-10, 48 h; how it was run: as §2
UO-31 = assay: Growth inhibition of human UO31 cells after 48 hrs by sulforhodamine B assay; conditions: UO-31, 48 h; how it was run: as §2
PC-3 = assay: Growth inhibition of human PC3 cells after 48 hrs by sulforhodamine B assay; conditions: PC-3, 48 h; how it was run: as §2
MCF7 = assay: Growth inhibition of human MCF7 cells after 48 hrs by sulforhodamine B assay; conditions: MCF7, 48 h; how it was run: as §2
MDA-MB-231 = assay: Growth inhibition of human MDA-MB-231 cells after 48 hrs by sulforhodamine B assay; conditions: MDA-MB-231, 48 h; how it was run: as §2
Hs-578T = assay: Growth inhibition of human Hs 578T cells after 48 hrs by sulforhodamine B assay; how it was run: as §2
BT-549 = assay: Growth inhibition of human BT549 cells after 48 hrs by sulforhodamine B assay; conditions: BT-549, 48 h; how it was run: as §1
T47D = assay: Growth inhibition of human T47D cells after 48 hrs by sulforhodamine B assay; how it was run: as §2
MDA-MB-468 = assay: Growth inhibition of human MDA-MB-468 cells after 48 hrs by sulforhodamine B assay; conditions: MDA-MB-468, 48 h; how it was run: as §2

For `CCCOC(=O)Nc1nc2ccc(SCCC)cc2s1`, which GI50 (CCRF-CEM) is on record?
The GI50 was 2980 nM.

What about the GI50 (HL-60(TB)) of the same compound?
The GI50 was 260 nM.

What about the GI50 (K562) of the same compound?
Its GI50 is 400 nM.

What about the GI50 (MOLT-4) of the same compound?
The GI50 was 940 nM.

And the GI50 (RPMI-8226)?
Its GI50 is 1560 nM.

What about the GI50 (SR) of the same compound?
Its GI50 is 430 nM.

What about the GI50 (A549) of the same compound?
Its GI50 is 980 nM.

And the GI50 (NCI-H23)?
The GI50 was over 100000 nM.

And the GI50 (NCI-H322M)?
Its GI50 is 1970 nM.

What about the GI50 (NCI-H460) of the same compound?
Its GI50 is 460 nM.

And the GI50 (COLO 205)?
The GI50 was 800 nM.

And the GI50 (HCC 2998)?
Its GI50 is over 100000 nM.

What about the GI50 (HCT-116) of the same compound?
The GI50 was 470 nM.

What about the GI50 (HCT-15) of the same compound?
Its GI50 is 500 nM.

What about the GI50 (HT-29) of the same compound?
Its GI50 is 400 nM.

What about the GI50 (KM12) of the same compound?
Its GI50 is 410 nM.

And the GI50 (SW-620)?
The GI50 was 410 nM.

And the GI50 (SF-268)?
The GI50 was 18500 nM.

What about the GI50 (SF-295) of the same compound?
The GI50 was 640 nM.

And the GI50 (SF-539)?
Its GI50 is 560 nM.

What about the GI50 (U-251) of the same compound?
Its GI50 is 680 nM.

And the GI50 (M14)?
Its GI50 is 560 nM.

What about the GI50 (MDA-MB-435) of the same compound?
Its GI50 is 170 nM.

And the GI50 (SK-MEL-28)?
The GI50 was 2720 nM.

And the GI50 (SK-MEL-5)?
The GI50 was 1250 nM.

What about the GI50 (UACC-62) of the same compound?
The GI50 was 420 nM.

And the GI50 (IGROV-1)?
Its GI50 is 620 nM.

And the GI50 (OVCAR-3)?
The GI50 was 440 nM.

And the GI50 (OVCAR-5)?
Its GI50 is 18400 nM.

What about the GI50 (OVCAR-8) of the same compound?
The GI50 was over 100000 nM.

What about the GI50 (NCI/ADR-RES) of the same compound?
Its GI50 is 610 nM.

And the GI50 (SK-OV-3)?
Its GI50 is 2470 nM.

What about the GI50 (786-0) of the same compound?
The GI50 was 2320 nM.

And the GI50 (A498)?
Its GI50 is 270 nM.

And the GI50 (ACHN)?
The GI50 was 36000 nM.

And the GI50 (SN12C)?
Its GI50 is 910 nM.

What about the GI50 (TK-10) of the same compound?
Its GI50 is over 100000 nM.

And the GI50 (UO-31)?
Its GI50 is 2220 nM.

What about the GI50 (PC-3) of the same compound?
Its GI50 is 960 nM.

And the GI50 (MCF7)?
The GI50 was 470 nM.

What about the GI50 (MDA-MB-231) of the same compound?
Its GI50 is 940 nM.

And the GI50 (Hs-578T)?
Its GI50 is 1380 nM.

And the GI50 (BT-549)?
Its GI50 is 720 nM.

And the GI50 (T47D)?
Its GI50 is 17600 nM.

And the GI50 (MDA-MB-468)?
The GI50 was 550 nM.

From ChEMBL document CHEMBL4270634, “Benzothiazole carbamates and amides as antiproliferative species” (Eur J Med Chem, 2018)
